Test results reported in ChEMBL document CHEMBL2163319, “Stereoselective synthesis and antiviral activity of methyl-substituted cycloSal-pronucleotides” (J Med Chem, 2012).

Experiments:
[1] = Hydrolysis half life in human CEM cell extracts at pH 6.9; type: ADME, CCRF-CEM
Outline: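 CEM cell extracts (pH 6.9) incubated with the triester, added from a 3.0 mM DMSO stock, and sampled at several incubation times. Hydrolysis half-life determined.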

[2] = system: Human immunodeficiency virus 2; test: Antiviral activity against HIV-2 infected in thymidine kinase deficient CEM cells assessed as inhibition of virus-induced cytopathicity after 4 days; type: functional, organism-based; settings: Human immunodeficiency virus 2, CCRF-CEM, 96 h
Outline: (§1)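 Wild-type CEM/0 or thymidine kinase-deficient CEM/TK- T-lymphocyte cultures infected with HIV-1 or HIV-2 and exposed to virus and compound together for 4 days. Giant cell formation (virus-induced cytopathicity) scored by microscopy; value is the 50% effective concentration.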

[3] = Cytotoxicity against human CEM cells; type: cell-based; settings: CCRF-CEM (CEM) cells
[4] = system: Human immunodeficiency virus 1; test: Antiviral activity against HIV-1 infected in wild type CEM cells assessed as inhibition of virus-induced cytopathicity after 4 days; type: functional, organism-based; settings: Human immunodeficiency virus 1, CCRF-CEM, 96 h; outline: as §1
[5] = Hydrolysis half life in 25 mM phosphate buffer at pH 7.3 by reversed HPLC analysis; type: physicochemical
[6] = system: Human immunodeficiency virus 2; test: Antiviral activity against HIV-2 infected in wild type CEM cells assessed as inhibition of virus-induced cytopathicity after 4 days; type: functional, organism-based; settings: Human immunodeficiency virus 2, CCRF-CEM, 96 h; outline: as §1

Structure (SMILES)	half-life [1] [h]	EC50 [2] [µM]	CC50 [3] [µM]	EC50 [4] [µM]	half-life [5] [h]	EC50 [6] [µM]
Cc1cccc2c1O[P@@](=O)(OC[C@@H]1C=C[C@H](n3cc(C)c(=O)[nH]c3=O)O1)OC2	8.7	3.2	179	0.48	9.2	1.1
Cc1cccc2c1O[P@](=O)(OC[C@@H]1C=C[C@H](n3cc(C)c(=O)[nH]c3=O)O1)OC2	18	0.16	39	0.09	22.1	0.17
Cc1cn([C@H]2C=C[C@@H](CO)O2)c(=O)[nH]c1=O [STAVUDINE]		150	> 250	0.78		1.3
